Screens as filed in PubChem.
RGS4 act: RGS4 potentiation or activation. B-score at 10 µM. HEK293 M3R/inducible RGS4, carbachol calcium flux Fluo4; active compounds read low. 310,000 compounds, 0.92% hits;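 active = B-score of the integrated calcium signal more than 4 SD below the library mean, with starting fluorescence not abnormally high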;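 also: negative B-score means reduced calcium response which marks RGS4 activation or potentiation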
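Assay system: HEK293 FlpIn-TREx cells, stable M3R, doxycycline-inducible RGS4 / Probe or stimulus: carbachol, ECmax concentration / Times: overnight RGS4 induction, 30 min dye load 37 °C, 20 min compound RT / Signal: kinetic calcium fluorescence imaging with Fluo4-AM dye, 2 µM / Measure: Agonist-evoked peak-minus-minimum fluorescence over baseline, integrated ratio, B score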
MrgX1 ag: activates human MrgX1 receptor signaling | Q96LB2 | MrgX1-HEK293 cells, Fluo-4 calcium fluorescence, agonist mode; active compounds read high | B-score at 10 µM | 310,000 compounds, 0.44% hits | AID 588627;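 active = calcium response B-score plate-corrected fluorescence ratio at least 3 library SD, with starting fluorescence B-score inside 5 SD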
Target sequence (Q96LB2 whole entry, looked up): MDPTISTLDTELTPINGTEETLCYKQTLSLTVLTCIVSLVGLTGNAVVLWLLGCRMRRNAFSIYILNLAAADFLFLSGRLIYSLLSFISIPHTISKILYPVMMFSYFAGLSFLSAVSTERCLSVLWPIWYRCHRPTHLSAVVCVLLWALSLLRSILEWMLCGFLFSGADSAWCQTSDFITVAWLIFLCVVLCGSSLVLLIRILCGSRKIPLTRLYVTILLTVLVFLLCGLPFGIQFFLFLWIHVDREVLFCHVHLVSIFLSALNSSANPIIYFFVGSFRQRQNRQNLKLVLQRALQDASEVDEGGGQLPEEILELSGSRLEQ
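Test system: HEK293 cells stably expressing human MrgX1 receptor; Input: fifteen thousand cells per well; Dosing: compound delivered in addition one of three; Schedule: overnight seeding, then 1 h dark dye loading; Technique: Fluo-4 NW calcium fluorescence; Measure: B-scored fluorescence response ratio; Controls: positive and negative controls per plate.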
RGS4 inh: human RGS4 inhibition; P49798; 310,000 compounds, 0.45% hits; HEK293 M3R/RGS4 inducible, Fluo-4 calcium flux; active compounds read high; triggered by carbachol at its EC20; B-score at 10 µM; AID 463165;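 active = B-score, a plate-corrected calcium signal, over three deviations above library mean, with baseline fluorescence within five deviations of library mean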;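 also: RGS4 expression induced by doxycycline in cells with stable M3 receptor; B-score is computed from the integrated fluorescence ratio over baseline after carbachol; higher B-score means a larger calcium signal and so more RGS4 inhibition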
Target sequence (P49798 whole entry, looked up): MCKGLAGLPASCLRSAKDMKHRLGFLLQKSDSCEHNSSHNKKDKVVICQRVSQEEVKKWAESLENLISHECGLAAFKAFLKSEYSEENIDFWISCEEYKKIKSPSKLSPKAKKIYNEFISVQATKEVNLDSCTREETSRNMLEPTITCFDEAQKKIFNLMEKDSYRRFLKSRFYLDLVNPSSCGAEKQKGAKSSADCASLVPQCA
MrgX1 PAM: human MrgX1 positive allosteric modulation, primary screen. 310,000 compounds, 0.63% hits. Q96LB2. MrgX1-HEK293, Fluo-4 calcium flux, FDSS; active compounds read high. AID 588675. B-score at 10 µM;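 active = plate-corrected calcium response at least 3 library SD above typical, normal starting fluorescence, not activating the receptor alone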;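 also: compound read alongside a low EC10 to EC30 dose of BAM8-22 agonist; peak minus trough fluorescence over baseline measured at the second addition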
MrgX1 antag: human MrgX1 receptor antagonism, primary screen; 310,000 compounds, 1.3% hits; MRGX1-HEK293 calcium flux, Fluo-4, BAM8-22 antagonism; active compounds read low; B-score at 10 µM;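 active = calcium-response B-score plate-corrected more than 3 library SD below zero, starting fluorescence within 5 deviations, no agonist response on first addition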;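 also: peak minus trough fluorescence over baseline after final BAM8-22 challenge near maximal dose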
Large screens that a line does not name were inactive. Only some compounds are listed: those with a hit (about 3.5% of all), similar ones and a draw of the others.

CC(Sc1ccsc1[N+](=O)[O-])C(=O)N1CCN(c2ccccn2)CC1 (stereo not given)	none
N#CC1=C(N)OC2=C(CC/C2=C\c2ccccc2Cl)C1c1ccccc1Cl (stereo not given)	MrgX1 antag -12
CN1C(=O)C(CC(=O)O)S/C1=N\N=C\c1ccc(O)cc1O (stereo not given)	none
COC(=O)c1ccc(-n2nnnc2SCC(=O)Nc2ccccc2F)cc1	none
O=[N+]([O-])c1ccc(Nc2nc(N/N=C/c3cccc(F)c3)nc(N3CCCC3)n2)cc1	none
O=C(O)c1ccc(N/N=C/C2=C(N3CCOCC3)C(=C\c3ccccc3)/CC2)cc1	MrgX1 ag 34.3
Cc1ccccc1/C=C/C(=O)N1CCOCC1	none
CN(c1cccc(NC(=O)CN(c2ccc(Cl)c(Cl)c2)S(=O)(=O)c2ccccc2)c1)S(C)(=O)=O	none
NCCNC(=O)Cc1cccc(NC(=O)Cc2ccc(Nc3ncnc4c3ncn4[C@@H]3O[C@H](CO)[C@@H](O)[C@H]3O)cc2)c1	MrgX1 PAM 8.17
Cc1ccc(OC(=O)C2c3ccccc3Oc3ccccc32)cc1C	RGS4 act -7.8
COc1ccc(/C=N\NC(=O)c2ccc(F)cc2)cc1COc1cc(F)ccc1[N+](=O)[O-]	RGS4 act -9.8
COc1ccccc1NS(=O)(=O)c1cc(C(=O)NCC(c2ccco2)N2CCCCC2)ccc1C (stereo not given)	MrgX1 antag -5.4
CN(C)S(=O)(=O)n1cc(/C=C(\NC(=O)c2ccccc2F)C(=O)NCCCn2ccnc2)c2ccccc21	RGS4 act -9.6 (no result: MrgX1 ag, MrgX1 PAM, MrgX1 antag)
COC(=O)c1ccc(Oc2c(Cl)cccc2[N+](=O)[O-])cc1	MrgX1 PAM 8.6
O=C(/C=N/O)Nc1ccc2sc3ccccc3c2c1	none
Cc1ccc(NC(=O)CSc2nc(=O)n(CCN(C)C)c3c2CCCC3)cc1Cl	none
COc1ccccc1/C=C/C(=O)OCCN1C(=O)c2ccccc2C1=O	none
Clc1ccc(-c2ccccc2)nn1	none
Cc1cc(NC(=O)Nc2cc(F)ccc2F)no1	none
CCOc1ccc(OCCC(=O)OCC(=O)NCc2ccc(Cl)cc2)cc1	none
O=C1OCC2=C1C(c1ccc(F)cc1)CC(=O)N2c1ccccc1 (stereo not given)	RGS4 act -7.71
CCOc1cc(N2CCOCC2)c(OCC)cc1NC(=O)COC(=O)COc1ccc(C#N)cc1	MrgX1 antag -6.32
Cc1ccccc1C(OCCN(C(C)C)C(C)C)c1ccccc1 (stereo not given)	RGS4 act -8.6
CC(CCc1ccccc1)NC(=O)COc1cc(F)ccc1[N+](=O)[O-] (stereo not given)	MrgX1 PAM 8.3
CC1CC(C)CN(C(=O)c2ccc3c(c2NCCO)C(=O)c2ccccc2C3=O)C1 (stereo not given)	MrgX1 PAM 13.9
CC1=N/C(=C\c2ccc([N+](=O)[O-])cc2)C(=O)N1c1ccc(F)cc1F	MrgX1 PAM 16.9
COC(=O)Nc1ccc(N2CCOCC2)c(S(=O)(=O)N2CCOCC2)c1	none
COc1ccc(-c2nc3ccccn3c2NC2CCCCC2)cc1SC1CCCCC1	RGS4 act -7.9
N#C/C(=C\c1ccccc1[N+](=O)[O-])c1nc(C2CC2)cs1	none
NC(=S)NN=C1c2cc(OCCN3CCOCC3)ccc2-c2ccc(OCCN3CCOCC3)cc21	RGS4 act -7.4
COc1ccc(OC)c(NC(=O)CCN2CCN(CCO)CC2)c1	none
COc1ccc(CNc2ccc(C)cc2)cc1Br	none
COc1ccc(C)cc1NC(=O)CCC(=O)Nc1nnc(C2CCCCC2)s1	none
CC1=NN(c2ccccc2)C(=O)/C1=C/c1ccc(Cl)cc1	none
COc1ccc2ccccc2c1/C=N\NC(=O)c1cccnc1	none
O=C(CCC1CCCN(C(=O)c2ccsc2)C1)N1CCN(c2ccccn2)CC1 (stereo not given)	none
C=C1CCC[C@]2(C)C[C@H]3OC(=O)C(CNCCN(CC)CC)[C@H]3CC12 (stereo not given in full)	none
Cc1cc(N=Nc2c(O)c3ccccc3[nH]c2=O)ccc1N=Nc1ccc(C(=O)N(C)C)cc1	RGS4 act -7.8 (no result: MrgX1 ag, MrgX1 PAM, MrgX1 antag)
COc1ccc(-c2noc(CCC(=O)N3CCN(Cc4ccccc4)CC3)n2)cc1	MrgX1 antag -5.3
Cc1cc(NC(C)c2ccccc2)n2ncc(-c3ccccc3)c2n1 (stereo not given)	RGS4 act -7
CCOCC(=O)Nc1cc(Cl)c(OC)cc1OC	none
Cc1ccc(C2NC(c3ccc(C)cc3)C(C)C(=NO)C2C)cc1 (stereo not given)	MrgX1 PAM 12
O=C(c1ccco1)N1CCN(Cc2cc(=O)c(OCc3ccccc3F)co2)CC1	none
COc1cc(N=c2ssnc2Cl)c(OC)cc1Cl	MrgX1 ag 40
Cc1ccc(-n2cc(-c3ccccc3)c3c(N4CCOCC4)ncnc32)cc1	RGS4 act -7.3 (no result: MrgX1 ag, MrgX1 PAM, MrgX1 antag)
CC(COc1ccccc1Cc1ccccc1)N1CCCCC1 (stereo not given)	RGS4 act -7.38
O=C(OCc1ccc(F)cc1)c1ccc2c(c1)-c1ccccc1C2=O	none
CN(C)/C=C1/C(=O)N(c2ccc([N+](=O)[O-])cc2)N=C1c1ccccc1	MrgX1 ag 35
C=CCn1c(SCC(=O)Nc2ccc(OC)cc2)nc2c([nH]c3ccccc32)c1=O	none
O=C(COC(=O)c1cc([N+](=O)[O-])ccc1N1CCOCC1)Nc1ccc(Cl)cc1	MrgX1 antag -8.3
Nc1nc(NCCOCCO)nc(NCC2CCCO2)c1[N+](=O)[O-] (stereo not given)	none
O=c1c2ccccc2nc(SCc2ccccc2Cl)n1Cc1ccccc1	MrgX1 antag -6.8
CN(C(=O)C(Cl)Cl)C1CC2C=CC1C2 (stereo not given)	none
C=CCNc1nc(NCC)nc(N2CCOCC2)n1	none
CCOc1ccc(C(C)=O)cc1Cc1c(O)nc(N)[nH]c1=O	MrgX1 antag -5.2
CCOc1ccc(-n2c(=S)sc3c(=O)[nH]c(SCC(=O)C(C)(C)C)nc32)cc1	none
N#Cc1ccccc1CSCCNC(=O)Cc1c(F)cccc1Cl	none
Cc1ccc(/C=C2\SC(N3CCN(C(c4ccccc4)c4ccccc4)CC3)=NC2=O)o1	RGS4 act -9.4
COc1cc(N(C)C)c([N+](=O)[O-])cc1C(=O)NC(C)CNc1ccc([N+](=O)[O-])cc1Cl (stereo not given)	MrgX1 antag -6.1
COc1ccc(CNC(=O)C(c2cccs2)N(Cc2ccco2)C(=O)Cc2cccs2)cc1 (stereo not given)	RGS4 act -7.4
COc1ccccc1NC(=O)COC(=O)Cc1c[nH]c2ccccc12	none
COCCN(C(=S)Nc1cccc(C)c1)C(C)c1cccs1 (stereo not given)	none
CCn1c(SCC(=O)Nc2nc(C)c(C)s2)nc2cccnc21	none
CC1CC(C)CN(S(=O)(=O)CC23CCC(CC2=O)C3(C)C)C1 (stereo not given)	none
O=C(NCC1CCCO1)c1cc2c([nH]c3ccccc32)c(-c2cccc(Cl)c2)n1 (stereo not given)	RGS4 act -9.2
Cc1cccc(NC(=S)N(Cc2cccs2)Cc2cc3cc(C)cc(C)c3[nH]c2=O)c1	MrgX1 antag -5.4
Cc1ccc(OCC(=O)NNC(=S)NC(=O)C2CCCCC2)c(C)c1	RGS4 act -7.1, MrgX1 ag 48
